# Assay results: ChEMBL document CHEMBL4680186, “New azole antifungals with a fused triazinone scaffold” (Eur J Med Chem, 2020)
# Calls of active or inactive are those of the source. No cut-off for these calls is given here.
# What was measured:
# Candida albicans [1] = test: Antifungal activity against Candida albicans CAAL93 infected in Swiss mouse assessed as survival at 10 mg/kg, po after 14 days relative to control; format: functional; settings: 336 h, time 14 day
# Summary of the method: (§1)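 Swiss mice (~25 g) immunosuppressed with prednisolone 30 mg/kg s.c. one day before challenge; day 0 i.v. infection with C. albicans blastoconidia (5.10⁶ yeast/mL, 100 µL). Oral dosing 1 h post-infection, once daily for 5 days, 10 mg/kg (CAAL93) or 15 mg/kg (DSY292), vehicle 40% DMSO/25% Tween80/35% olive oil. Mice given 50% grapefruit juice ad libitum. Survival followed 14 days (log-rank Mantel-Cox).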
# Candida albicans [2] = test: Inhibition of sterol biosynthesis in Candida albicans CAAL93 assessed as fecosterol level at 10 ng/ml after 18 hrs by GC-MS analysis relative to control; format: functional; set-up: scale not given: the % may be the effect or the level left
# Summary of the method: (§2)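 C. albicans CAAL93 blastospores were grown 18 h at 35 °C with stirring in 50 mL Sabouraud broth, with drug added before incubation. Cells were pelleted and saponified in ethanolic KOH at 80 °C for 60 min, and sterols extracted with hexane. Analysis by GC-MS (EI 70 eV, splitless injection at 250 °C, helium carrier); sterols identified by fragmentation pattern.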
# [3] = system: Pichia kudriavzevii (Candida krusei); test: Antifungal activity against fluconazole-resistant Candida krusei CAKR7 assessed as reduction in microbial growth after 24 hrs by resazurin staining based spectrofluorometric method; settings: CAKR7, 24 h
# Candida albicans [4] = test: Inhibition of sterol biosynthesis in Candida albicans CAAL93 assessed as 14alpha-methylfecosterol level at 10 ng/ml after 18 hrs by GC-MS analysis relative to control; format: functional; set-up: scale not given: the % may be the effect or the level left; summary of the method: as §2
# Candida albicans [5] = test: Antifungal activity against Candida albicans DSY292 harboring Erg1l G464S/R467K/Y132 mutant infected in Swiss mouse assessed as survival at 15 mg/kg, po after 5 days; format: functional, organism-based; settings: time 5.0 day; summary of the method: as §1
# Candida albicans [6] = test: Inhibition of sterol biosynthesis in Candida albicans CAAL93 assessed as eburicol level at 10 ng/ml after 18 hrs by GC-MS analysis relative to control; format: functional; set-up: scale not given: the % may be the effect or the level left; summary of the method: as §2
# Candida albicans [7] = test: Antifungal activity against Candida albicans CAAL93 infected in Swiss mouse assessed as reduction in kidney fungal burden at 10 mg/kg, po after 14 days; format: functional, organism-based; settings: time 14.0 day
# Candida albicans [8] = test: Inhibition of sterol biosynthesis in Candida albicans CAAL93 assessed as zymosterol level at 10 ng/ml after 18 hrs by GC-MS analysis (reference value: 1.6%); format: functional; set-up: scale not given: the % may be the effect or the level left; summary of the method: as §2
# Candida albicans [9] = test: Inhibition of sterol biosynthesis in Candida albicans CAAL93 assessed as lanosterol level at 10 ng/ml after 18 hrs by GC-MS analysis (reference value: 1.6%); format: functional; set-up: scale not given: the % may be the effect or the level left; summary of the method: as §2
# [10] = system: Pichia kudriavzevii (Candida krusei); test: Antifungal activity against fluconazole-resistant Candida krusei CAKR8 assessed as reduction in microbial growth after 24 hrs by resazurin staining based spectrofluorometric method; settings: CAKR8, 24 h
# Candida albicans [11] = test: Inhibition of sterol biosynthesis in Candida albicans CAAL93 assessed as episterol level at 10 ng/ml after 18 hrs by GC-MS analysis (reference value: 2%); format: functional; set-up: scale not given: the % may be the effect or the level left; summary of the method: as §2
# Candida albicans [12] = test: Inhibition of sterol biosynthesis in Candida albicans CAAL93 assessed as other sterols level at 10 ng/ml after 18 hrs by GC-MS analysis (Rvb < 1%); format: functional; set-up: scale not given: the % may be the effect or the level left; summary of the method: as §2
# Candida albicans [13] = test: Inhibition of sterol biosynthesis in Candida albicans CAAL93 assessed as ergosterol level at 10 ng/ml after 18 hrs by GC-MS analysis (reference value: 89.7%); format: functional; set-up: scale not given: the % may be the effect or the level left; summary of the method: as §2
# Candida albicans [14] = test: Inhibition of sterol biosynthesis in Candida albicans CAAL93 assessed as ergostadienol level at 10 ng/ml after 18 hrs by GC-MS analysis (reference value: 1.6%); format: functional; set-up: scale not given: the % may be the effect or the level left; summary of the method: as §2
# Rhizopus arrhizus [15] = test: Antifungal activity against Rhizopus oryzae RHPOR1 assessed as reduction in microbial growth after 24 hrs by broth microdilution method; format: functional
# Summary of the method: (§3)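 CLSI M38 broth microdilution in RPMI 1640 buffered to pH 7.0 with MOPS. Drugs were diluted in DMSO then medium; final range 0.032-16 mg/L. Conidia or sporangiospores came from 7-day potato dextrose agar cultures; diluted (2×) inocula were 0.9×10^4–4.7×10^4 CFU/mL. Incubation at 35 °C, read at 48 h except Zygomycetes at 24 h. MIC read visually as lowest concentration preventing 100% growth; duplicate.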
# Mucor circinelloides = test: Antifungal activity against Mucor circinelloides MURI1 assessed as reduction in microbial growth after 24 hrs by broth microdilution method; format: functional; summary of the method: as §3
# Rhizopus arrhizus [16] = test: Antifungal activity against Rhizopus oryzae RHPOR2 assessed as reduction in microbial growth after 24 hrs by broth microdilution method; format: functional; summary of the method: as §3
# Scedosporium apiospermum = test: Antifungal activity against Scedosporium apiospermum SCAP1 assessed as reduction in microbial growth […] by broth microdilution method; format: functional
# Fusarium sp. = test: Antifungal activity against Fusarium sp. assessed as reduction in microbial growth […] by broth microdilution method; format: functional
# Candida albicans [17] = test: Antifungal activity against Candida albicans DSY292 harboring Erg1l G464S/R467K/Y132 mutant infected in Swiss mouse assessed as survival at 15 mg/kg, po after 8 days; format: functional, organism-based; settings: time 8.0 day; summary of the method: as §1
# Aspergillus fumigatus [18] = test: Antifungal activity against Aspergillus fumigatus ASFU77 assessed as reduction in microbial growth after 48 hrs by resazurin staining based spectrofluorometric method; format: functional
# Summary of the method: (§4)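 A. fumigatus conidia counted by microscope and inoculated at 10^4 cells mL⁻¹ in RPMI 1640 with 0.165 M MOPS, 2% glucose and antibiotics. Drugs were dissolved in DMSO (fluconazole in water), then diluted in medium. Plates ran 48 h at 37 °C, then resazurin for 20 h, read by fluorescence at ex 550/em 590 nm. MIC is 80% growth inhibition by linear regression; triplicate, mean±SD.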
# Aspergillus fumigatus [19] = test: Antifungal activity against Aspergillus fumigatus ASFU76 assessed as reduction in microbial growth after 48 hrs by resazurin staining based spectrofluorometric method; format: functional; summary of the method: as §4
# Aspergillus fumigatus [20] = test: Antifungal activity against Aspergillus fumigatus ASFU7 assessed as reduction in microbial growth after 48 hrs by resazurin staining based spectrofluorometric method; format: functional; summary of the method: as §4
# Candida albicans [21] = test: Antifungal activity against fluconazole-resistant Candida albicans DSY735 over expression of CDR1/CDR2 assessed as reduction in microbial growth after 24 hrs by resazurin staining based spectrofluorometric method; format: functional
# Summary of the method: (§5)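 Broth microdilution in RPMI 1640 with 0.165 M MOPS, 2% glucose and antibiotics; yeast inoculum at 10³ cells mL⁻¹ final. Compounds were dissolved in DMSO (fluconazole in water) and diluted in medium, then incubated 24 h at 37 °C. Viability was read by resazurin fluorescence (ex 550/em 590 nm) after 4 h. MIC was taken as 50% growth inhibition, by linear regression; triplicate experiments.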
# Candida albicans [22] = test: Antifungal activity against fluconazole-susceptible Candida albicans CAAL93 assessed as reduction in microbial growth after 24 hrs by resazurin staining based spectrofluorometric method; format: functional
# Summary of the method: (§6)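 Yeasts in RPMI 1640 with 0.165 M MOPS, 2% glucose and antibiotics, final 10³ cells mL⁻¹. Drugs in DMSO (fluconazole in water) were diluted in medium. Plates ran 24 h at 37 °C, then resazurin for 4 h, fluorescence ex 550/em 590 nm. MIC is 50% growth inhibition by linear regression; triplicate, mean±SD.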
# Nakaseomyces glabratus = test: Antifungal activity against fluconazole-sensitive Candida glabrata CAGL2 assessed as reduction in microbial growth after 24 hrs by resazurin staining based spectrofluorometric method; format: functional; summary of the method: as §6
# Candida albicans [23] = test: Antifungal activity against fluconazole-resistant Candida albicans DSY292 harboring Erg1l G464S/R467K/Y132 mutant assessed as reduction in microbial growth after 24 hrs by resazurin staining based spectrofluorometric method; format: functional; summary of the method: as §5
structure (smiles),measurement,setting,value
OC(Cn1cncn1)(Cn1cncn1)c1ccc(F)cc1F [FLUCONAZOLE],survival at 10 mg/kg,Candida albicans [1],100%
same,Activity,Candida albicans [2],2.8%
same,MIC,[3],> 3 µg/mL
same,Activity,Candida albicans [4],2%
same,Survival,Candida albicans [5],inactive
same,Activity,Candida albicans [6],2.2%
same,Activity,Candida albicans [7],Active
same,Activity,Candida albicans [8],2.8%
same,Activity,Candida albicans [9],13.1%
same,MIC,[10],> 10 µg/mL
same,Activity,Candida albicans [11],8.8%
same,Activity,Candida albicans [12],7.3%
same,Activity,Candida albicans [13],57.8%
same,Activity,Candida albicans [14],3.2%
C[C@@H](n1ncc2cccn2c1=O)[C@](O)(Cn1cncn1)c1ccc(F)cc1F,MIC,Rhizopus arrhizus [15],4 µg/mL
same,MIC,Mucor circinelloides,16 µg/mL
same,MIC,Rhizopus arrhizus [16],8 µg/mL
same,MIC,[3],0.625 µg/mL
same,MIC,Scedosporium apiospermum,> 16 µg/mL
same,MIC,[10],1.15 µg/mL
same,MIC,Fusarium sp.,> 16 µg/mL
C[C@@H](c1ncncc1F)[C@](O)(Cn1cncn1)c1ccc(F)cc1F [VORICONAZOLE],MIC,Mucor circinelloides,> 8 µg/mL
same,Survival,Candida albicans [17],inactive
same,MIC,Rhizopus arrhizus [16],8 µg/mL
same,MIC,[3],0.817 µg/mL
same,MIC,Scedosporium apiospermum,0.5 µg/mL
same,MIC,[10],0.24 µg/mL
same,MIC,Fusarium sp.,6 µg/mL
C[C@@H](n1ncc2cc(-c3ccc(C#N)cc3)cn2c1=O)[C@](O)(Cn1cncn1)c1ccc(F)cc1F,MIC,Rhizopus arrhizus [15],0.125 µg/mL
same,MIC,Mucor circinelloides,0.75 µg/mL
same,MIC,Rhizopus arrhizus [16],0.25 µg/mL
same,MIC,[3],0.058 µg/mL
same,MIC,Aspergillus fumigatus [18],> 100 µg/mL
same,MIC,Aspergillus fumigatus [19],> 100 µg/mL
same,MIC,Aspergillus fumigatus [20],> 100 µg/mL
same,MIC,Scedosporium apiospermum,> 16 µg/mL
same,MIC,[10],0.101 µg/mL
same,MIC,Fusarium sp.,10 µg/mL
C[C@@H](n1ncc2cc(-c3ccccc3)cn2c1=O)[C@](O)(Cn1cncn1)c1ccc(F)cc1F,MIC,[3],0.013 µg/mL
same,MIC,[10],0.014 µg/mL
C[C@@H]1[C@H](O)[C@@H](C)/C=C/C=C/C=C/C=C/C=C/C=C/C=C/[C@H](O[C@@H]2O[C@H](C)[C@@H](O)[C@H](N)[C@@H]2O)C[C@@H]2O[C@](O)(C[C@@H](O)C[C@@H](O)[C@H](O)CC[C@@H](O)C[C@@H](O)CC(=O)O[C@H]1C)C[C@H](O)[C@H]2C(=O)O [AMPHOTERICIN B],MIC,Rhizopus arrhizus [15],0.19 µg/mL
same,MIC,Mucor circinelloides,0.19 µg/mL
same,MIC,Rhizopus arrhizus [16],0.5 µg/mL
same,MIC,Scedosporium apiospermum,> 8 µg/mL
same,MIC,Fusarium sp.,12 µg/mL
C[C@@H](n1ncc2cc(Br)cn2c1=O)[C@](O)(Cn1cncn1)c1ccc(F)cc1F,MIC,Candida albicans [21],0.14 µg/mL
same,MIC,Rhizopus arrhizus [15],4 µg/mL
same,MIC,Mucor circinelloides,8 µg/mL
same,MIC,Candida albicans [22],0.002 µg/mL
same,MIC,Nakaseomyces glabratus,0.014 µg/mL
same,MIC,Candida albicans [23],0.155 µg/mL
same,MIC,Rhizopus arrhizus [16],8 µg/mL
same,MIC,[3],0.251 µg/mL
same,MIC,Aspergillus fumigatus [18],6.74 µg/mL
same,MIC,Aspergillus fumigatus [20],6.66 µg/mL
same,MIC,Scedosporium apiospermum,4 µg/mL
same,MIC,[10],0.076 µg/mL
same,MIC,Fusarium sp.,> 16 µg/mL
CC[C@@H]([C@H](C)O)n1ncn(-c2ccc(N3CCN(c4ccc(OC[C@@H]5CO[C@@](Cn6cncn6)(c6ccc(F)cc6F)C5)cc4)CC3)cc2)c1=O [POSACONAZOLE],MIC,Rhizopus arrhizus [15],0.19 µg/mL
same,MIC,Mucor circinelloides,0.19 µg/mL
same,MIC,Rhizopus arrhizus [16],0.5 µg/mL
same,MIC,Scedosporium apiospermum,1.25 µg/mL
same,MIC,Fusarium sp.,> 8 µg/mL
C[C@@H](n1ncc2cc(-c3ccc([N+](=O)[O-])cc3)cn2c1=O)[C@](O)(Cn1cncn1)c1ccc(F)cc1F,MIC,Rhizopus arrhizus [15],0.0625 µg/mL
same,MIC,Mucor circinelloides,0.25 µg/mL
same,MIC,Rhizopus arrhizus [16],0.25 µg/mL
same,MIC,[3],0.066 µg/mL
same,MIC,Scedosporium apiospermum,> 16 µg/mL
same,MIC,[10],0.039 µg/mL
same,MIC,Fusarium sp.,12 µg/mL
CCC(C)n1ncn(-c2ccc(N3CCN(c4ccc(OCC5COC(Cn6cncn6)(c6ccc(Cl)cc6Cl)O5)cc4)CC3)cc2)c1=O (configuration not stated) [ITRACONAZOLE],MIC,Rhizopus arrhizus [15],0.19 µg/mL
same,MIC,Mucor circinelloides,0.19 µg/mL
same,MIC,Rhizopus arrhizus [16],1.12 µg/mL
same,MIC,Aspergillus fumigatus [18],> 100 µg/mL
same,MIC,Aspergillus fumigatus [20],0.5 µg/mL
same,MIC,Scedosporium apiospermum,0.5 µg/mL
same,MIC,Fusarium sp.,> 16 µg/mL
